Beta2AR agonist: activates human beta-2 adrenergic receptor causing internalization | Am2.2-beta2AR cells, FAP receptor internalization, flow cytometry | response, % (no concentration beside the values) | 340,000 tested, 0.43% active | AID 504454;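 active = response above a set limit, near 3 SD of response in nonfluorescent compounds, cut at about 42% in these data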
MDM2 E3 inh: blocks human Mdm2 ubiquitin ligase activity; cell-based MDM2 ubiquitination luciferase reporter, 2 h; 0 = plate control, 100 = twice control, blank-subtracted; signal enhancement, % at 5 µM; 210,000 tested, 0.11% active;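 active = signal enhancement of 30% or more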;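 also: luminescence tracks abundance of the self-degrading MDM2-luciferase fusion protein; higher signal means inhibition of MDM2 E3 ligase activity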
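test system = mammalian cells stably expressing self-ubiquitinating, self-degrading MDM2 E3–luciferase fusion | quantity = 2000 cells/well | incubation = cell settling 4 h, compound treatment 2 h, both 37 °C | signal = luminescence with SteadyLite reagent, 15 min at room temperature | evaluation = % enhancement relative to plate controls after blank subtraction | benchmarks = plate controls and plate blanks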
UPR CHOP act: activators of apoptotic arm of unfolded protein response (CHOP). CHO-CHOP luciferase reporter, UPR activation, luminescence; percent of tunicamycin response over DMSO baseline. activation, % at 10 µM. 330,000 tested, 0.34% active. AID 449763;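 active = at 10 µM dose, activation of 40% or more, normalized to positive control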
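Material: CHO-CHOP cells, stable luciferase reporter of PERK-eIF2a-CHOP signalling; quantity: 500 reporter cells seeded per well; buffer or medium: F12 medium containing 10% fetal bovine serum; compound: one dose, 10 µM in 0.5% DMSO; incubation: 6 h compound treatment, 37 °C; measured by: Steady-Glo luciferase luminescence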
XBP1 UPR activ: adaptive UPR (XBP1) activation; CHO-XBP1 luciferase reporter, IRE1-XBP1 UPR activation, luminescence; percent of tunicamycin response, DMSO as zero; activation, % at 20 µM; 330,000 tested, 0.33% active;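 active = versus positive control, 20 µM dose yields 30% or more activation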
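Material: IRE1-XBP1 luciferase reporter CHO line / Quantity: one thousand reporter cells per well / Buffer or medium: F12 with 10% serum / Compound: 20 µM single concentration, DMSO 1% / Times: 6 h treatment, 37 °C / Detection: Steady-Glo luciferase glow luminescence, 10 min after reagent addition / Benchmarks: tunicamycin high, DMSO low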
Mdm2 MdmX PPI: human Mdm2/MdmX binding inhibition; inhibition, % at 8 µM; 330,000 tested, 3% active; AID 485346; O15151+Q00987; SaOS-2 split-luciferase Mdm2/MdmX complementation, luminescence;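 active = inhibition of at least 50% at 8 µM in the primary screen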
Dynein transport: dynein cargo transport inhibition; z-score, hits read low; 220,000 tested, 0.47% active; AID 1381; 3617.4 mouse cells, GR-EGFP nuclear translocation imaging; test concentration mostly 20 µM; stimulated with dexamethasone, 1 µM; active compounds read low;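 active = plate z-score of nuclear minus cytoplasmic receptor signal below a set negative limit, without overly bright fluorescence or cell loss, cut at about -3.5 in these data, passing the limit was not always enough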;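 also: z-score of nuclear minus cytoplasmic ring GR-EGFP intensity difference per well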
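medium = tetracycline-free induction medium containing charcoal-stripped FBS | also added = 1.0 µM final dexamethasone stimulus | schedule = 48 h induction, 1 h compound, 30 min dex at 37 °C | technique = fixed, Hoechst-stained cells imaged at 10x for EGFP | measure = GR-EGFP nuclear translocation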
Mdm2 MdmX conf: confirmation of human Mdm2/MdmX interaction inhibitors. inhibition, % at 8 µM. Mdm2-MdmX binding, luminescent assay. shares compounds with Mdm2 MdmX PPI. 10,000 tested, 55% active; in the data active = inhibition above about 40%
FLuc counter: counter-screen for Mdm2/MdmX inhibitors: full-length luciferase | shares compounds with Mdm2 MdmX PPI | SaOS-2 full-length luciferase counterscreen, luminescence | inhibition, % at 8 µM | 6,200 tested, 77% active;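 active = mean inhibition at 8 µM reaching about 37%, which flags the compound as non-specific, limit read from the data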;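 also: p53-null SaOS-2 cells with luciferase driven by a doxycycline-inducible promoter; compound on cells about two nights before reading with doxycycline added after day one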
Numbers stand for hits; – = inactive; · = no result shown. Shown are actives, neighbours in structure and some others; about 3.7% of the full set was active somewhere.

SMILES	Beta2AR agonist	MDM2 E3 inh	UPR CHOP act	XBP1 UPR activ	Mdm2 MdmX PPI	Dynein transport	Mdm2 MdmX conf	FLuc counter
CCc1ccc(-c2cc(C(=O)N/N=C/c3c[nH]c4ccccc34)[nH]n2)cc1	–	–	–	–	62.3	–	51.0	101.3
COc1ccccc1NS(=O)(=O)c1cccc(NC(=O)Nc2cccc(Cl)c2)c1	–	–	–	–	55	–	49	46
COc1cccc(/C=N/Nc2ncnc(Cl)c2N)c1O	–	–	–	–	100.3	–	82.7	–
O=C(NCC1CCCCC1)c1cc2ccccc2cc1O	–	·	–	–	–	·	·	·
Cc1cc(C)c2nc(Nc3nc(-c4ccccc4)cc(=O)[nH]3)nc(C)c2c1	–	–	–	–	71	–	–	·
CCN1CCN(Cc2ccc(NC(=O)c3cc(NC(=O)C(=O)c4c[nH]c5ccccc45)cc(OC)c3)cc2C(F)(F)F)CC1	–	–	–	–	99	–	–	·
CCC(=O)N1CCc2cc(S(=O)(=O)N3CCN(c4ccccc4)CC3)ccc21	–	·	–	–	55	·	–	·
Cc1ccc(C)c(Cn2c(C)nc3c(sc(=S)n3-c3ccccc3)c2=O)c1	–	–	–	–	60	–	–	·
COc1ccc(NC(=O)/C(Cl)=C(/Cl)S(=O)Cc2ccccc2Cl)cn1 (stereo unspecified)	57.9	–	–	–	98.3	-4.95	100.2	–
CCN(CC)C(=O)[C@H]1CC(CC(=O)NCC23CC4CC(CC(C4)C2)C3)C(=O)N2CCc3c([nH]c4ccc(OC)cc34)[C@]12C (stereo partly specified)	–	·	–	–	64	·	–	·
CCCOCCOC(=O)c1[nH]c2c(c1C)C(=O)CC(c1cc(OC)ccc1OC)C2 (stereo unspecified)	–	–	–	–	59.4	–	52.1	83.2
Nn1c(SCc2cn3cc(Cl)ccc3n2)nnc1-c1ccncc1	–	–	–	–	–	–	·	·
Cc1nc(NCc2ccc3c(c2)OCO3)c2nnn(Cc3ccccc3)c2n1	–	–	–	–	77	–	–	67
COc1ccccc1-c1cc(C(F)(F)F)nc(S(=O)(=O)CCCC(=O)Nc2cc(C)on2)n1	–	–	–	–	100	–	99	–
COc1ccc(OC)c(C(=O)NC(CC(N)=O)c2ccc(N3CCN(c4ccccc4)CC3)c([N+](=O)[O-])c2)c1 (stereo unspecified)	–	·	–	–	–	·	·	·
COc1ccc(C(C)=O)cc1CSc1ccc2c(c1)OCCO2	–	·	–	–	–	·	·	·
CN1CCN(c2nc(-c3cccnc3)nc3scc(-c4ccccc4)c23)CC1	–	–	–	–	–	–	·	·
Nc1[nH]n2c(=O)cc(-c3ccccc3)nc2c1N=Nc1ccccc1	–	–	–	–	58	–	47	43
O=C(NCCCn1ccnc1)c1nn2c(C(F)(F)F)cc(-c3ccccc3)nc2c1Cl	–	–	–	–	–	–	·	·
Cc1ccc(C(=O)NCCN2C3=NC[C@@H](Cc4ccccc4)N3C[C@H]2Cc2ccc(O)cc2)cc1Br	–	·	–	–	81.2	–	–	·
CCN(CC)c1ccc(C=Nc2cccc(S(=O)(=O)N3CCOCC3)c2)c(O)c1	–	·	–	–	–	·	·	·
CC[C@]12c3[nH]c4cc(CCC(=O)N(C)C)ccc4c3CCN1C(=O)[C@@H](CC(=O)NCC13CC4CC(CC(C4)C1)C3)C[C@@H]2C(=O)N1CCN(C(=O)c2ccco2)CC1	–	·	–	–	50	·	–	·
COC(=O)Cc1[nH]n(-c2nc3ccccc3s2)c(=O)c1C(C)=Nc1ccc(C)cc1	–	–	–	–	56	–	56	–
CCCCn1c(=N)n(CC(=O)c2ccc(OC)cc2)c2ccccc21	·	–	–	–	79	–	44	48
Cc1nc2ccccc2c2oc(C(=O)N3CCN(c4ccc([N+](=O)[O-])cc4)CC3)cc12	51	·	–	–	86	·	–	·
SMILES	Beta2AR agonist	MDM2 E3 inh	UPR CHOP act	XBP1 UPR activ	Mdm2 MdmX PPI	Dynein transport	Mdm2 MdmX conf	FLuc counter
CCc1cc(=O)oc2c3c(cc(OCC(=O)NCCN4CCOCC4)c12)OC(C)(C)CC3	–	·	–	–	–	·	·	·
COc1ccc(-n2c(SCC#N)nnc2-c2ccc(NS(=O)(=O)c3ccc(C)cc3)cc2)cc1	–	–	–	–	–	–	·	·
Cc1cccc2nc(COc3ccc(-c4ccccc4)cc3)cn12	·	–	–	–	63	–	–	78
COc1ccc(OC)c2c1C(=O)C(Cl)=C(Cl)C2=O	97	–	–	–	96	-5.4	100	–
Cc1cc(C)nc(NS(=O)(=O)c2ccc(NC(=O)c3ccc(O)cc3O)cc2)n1	–	·	–	–	–	·	·	·
Cc1ccc(C(=O)/C=C/Nc2ccccn2)cc1	–	·	–	–	55	–	–	·
CCCCn1c(SCC(=O)Nc2ccc(NC(C)=O)cc2)nc2ccccc2c1=O	–	·	–	–	–	·	·	·
O=C(CCNC(=O)c1ccccc1Cl)Nc1cccc(S(=O)(=O)N2CCCC2)c1	–	·	–	–	–	·	·	·
COc1cccc(CN2CC(C(=O)NCCc3ccc(C)o3)CCC2=O)c1 (stereo unspecified)	–	·	–	–	–	·	·	·
Cc1cc(C(=O)CCC(=O)NCc2ccccc2F)c(C)s1	–	·	–	–	–	·	·	·
CC1(C)C[C@H]2C3=CCC4[C@@]5(C)CC[C@H](O)[C@](C)(CO)C5CC[C@@]4(C)[C@]3(C)CC[C@@]2(C)[C@H](O)[C@@H]1O (stereo partly specified)	–	·	–	–	87	·	57	60
CCOc1ccc(NC(=O)CN(C)C(=O)c2cc([N+](=O)[O-])ccc2Sc2ccccc2)cc1OCC	–	·	·	·	·	·	·	·
Cc1ccc(NC(=O)Nc2nnc(Cc3ccc([N+](=O)[O-])cc3)s2)cc1C	–	–	–	–	57.4	–	–	39.3
CC(C)NC(=NCc1ccc(Cl)cc1Cl)Nc1ccccc1	–	·	–	–	–	·	·	·
CN(C(=O)c1cccc(NC(=O)Cc2cccc(NC(=O)C3CCN(C(=O)c4ccccc4)CC3)c2)c1)C1CC1	–	·	·	·	·	·	·	·
COc1cc(C(=O)Nc2ccc(Nc3ccccc3)cc2)cc(OC)c1OC	–	·	–	–	–	·	·	·
O=C(N/N=C/c1sc(N2CCOCC2)nc1-c1ccccc1)c1cccc(S(=O)(=O)N2CCOCC2)c1	–	–	–	–	75.6	–	69.7	42.7
CC(C1CC1)N(Cc1ccccc1)C(=S)Nc1cccc(C(F)(F)F)c1 (stereo unspecified)	–	–	–	–	–	–	·	·
CCOC(=O)c1sc(NC(=O)c2c(C)nn(Cc3ccccc3)c2C)cc1C	–	–	–	–	53	–	–	·
COc1cc(NC(=O)c2ccc(Br)cc2)ccc1NC(=O)c1cc2ccccc2o1	–	·	–	–	–	·	·	·
CN1C(=O)CCC(CCC(=O)O)(c2ccccc2O)C1=O (stereo unspecified)	–	·	–	–	–	·	·	·
N#CC1=C(N)C(C#N)(C#N)[C@H](c2cccnc2)[C@H]2CN(C(=O)OCc3ccccc3)CC=C12	–	–	–	–	–	–	·	·
